23 compounds from ChEMBL document CHEMBL1149447, “Synthesis of 2,5-thiazole butanoic acids as potent and selective alpha(v)beta3 integrin receptor antagonists with improved oral pharmacokinetic properties” (Bioorg Med Chem Lett, 2006) can be followed below.

One data set deals with Integrin alpha-V/beta-3 (Homo sapiens, UniProt P05106+P06756). The data set can be described thus: Inhibition of Integrin alphaV Beta3 receptor by solid-phase receptor binding assay. Type of data set: protein-complex assay.
Chain of Integrin alpha-V/beta-3 (P05106 27-788 limits assumed): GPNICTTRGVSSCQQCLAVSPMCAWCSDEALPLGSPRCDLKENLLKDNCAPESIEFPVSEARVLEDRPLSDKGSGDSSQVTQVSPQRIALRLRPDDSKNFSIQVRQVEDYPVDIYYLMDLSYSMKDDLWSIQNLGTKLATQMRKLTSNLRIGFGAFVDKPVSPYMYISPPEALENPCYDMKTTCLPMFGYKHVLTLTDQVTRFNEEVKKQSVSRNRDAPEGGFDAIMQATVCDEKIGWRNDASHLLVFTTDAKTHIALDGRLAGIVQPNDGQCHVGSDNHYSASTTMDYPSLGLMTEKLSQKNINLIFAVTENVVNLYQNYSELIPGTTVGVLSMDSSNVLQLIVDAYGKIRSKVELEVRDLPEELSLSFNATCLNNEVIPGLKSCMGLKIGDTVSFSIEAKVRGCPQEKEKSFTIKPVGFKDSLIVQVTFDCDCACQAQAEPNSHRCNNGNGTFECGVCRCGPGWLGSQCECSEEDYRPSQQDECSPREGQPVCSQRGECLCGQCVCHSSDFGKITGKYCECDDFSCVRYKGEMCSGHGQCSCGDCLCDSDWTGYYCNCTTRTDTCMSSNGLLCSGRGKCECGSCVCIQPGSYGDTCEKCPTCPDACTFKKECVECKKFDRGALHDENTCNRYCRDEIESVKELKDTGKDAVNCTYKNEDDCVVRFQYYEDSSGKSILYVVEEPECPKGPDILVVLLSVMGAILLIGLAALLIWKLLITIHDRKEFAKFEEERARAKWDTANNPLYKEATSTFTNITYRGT
Chain of Integrin alpha-V/beta-3 (P06756 31-889 limits assumed): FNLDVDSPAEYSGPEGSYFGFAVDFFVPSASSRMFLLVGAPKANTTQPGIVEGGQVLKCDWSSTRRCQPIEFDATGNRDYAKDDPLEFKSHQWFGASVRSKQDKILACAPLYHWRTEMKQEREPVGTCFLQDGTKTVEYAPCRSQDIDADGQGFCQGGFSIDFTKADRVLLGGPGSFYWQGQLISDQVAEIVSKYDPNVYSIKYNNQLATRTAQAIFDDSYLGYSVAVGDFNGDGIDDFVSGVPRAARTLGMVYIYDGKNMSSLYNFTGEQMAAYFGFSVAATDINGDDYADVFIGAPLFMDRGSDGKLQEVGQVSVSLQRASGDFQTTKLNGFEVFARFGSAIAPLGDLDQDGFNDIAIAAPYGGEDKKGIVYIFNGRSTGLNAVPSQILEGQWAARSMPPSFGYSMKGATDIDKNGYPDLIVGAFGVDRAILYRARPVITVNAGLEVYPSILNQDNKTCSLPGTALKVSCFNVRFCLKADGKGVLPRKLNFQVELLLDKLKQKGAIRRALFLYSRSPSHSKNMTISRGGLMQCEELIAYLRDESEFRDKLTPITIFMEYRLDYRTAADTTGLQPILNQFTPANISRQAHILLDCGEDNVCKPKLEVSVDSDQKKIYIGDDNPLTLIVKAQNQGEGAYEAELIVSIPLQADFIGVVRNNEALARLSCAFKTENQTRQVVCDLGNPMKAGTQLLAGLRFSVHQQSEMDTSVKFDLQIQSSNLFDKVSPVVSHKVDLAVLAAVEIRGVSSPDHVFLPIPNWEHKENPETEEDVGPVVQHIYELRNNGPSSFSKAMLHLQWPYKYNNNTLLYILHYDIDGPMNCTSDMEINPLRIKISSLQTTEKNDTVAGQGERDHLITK
Chain of Integrin alpha-V/beta-3 (P06756 891-1048 limits assumed): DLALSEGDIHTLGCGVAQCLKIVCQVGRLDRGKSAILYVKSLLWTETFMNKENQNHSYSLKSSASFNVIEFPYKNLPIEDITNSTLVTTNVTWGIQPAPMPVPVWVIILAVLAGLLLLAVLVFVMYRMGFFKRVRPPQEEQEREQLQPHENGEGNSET
The subject of data set [1] is Rattus norvegicus. Put plainly: AUC/dose(mg/kg) in orally dosed rat. Format: ADME, organism-based, Plasma. To be noted: in vivo, po. The method in brief:
(§1)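 Rats were given the compound both orally and intravenously. Oral and IV AUC are each normalized to dose (µg h/ml per mg/kg). The same rat study also reports oral bioavailability (%F), half-life (h), Cmax (µg/mL), clearance (mL/min/kg) and terminal volume Vz (mL/kg).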

A short description of data set [2]: Cmax in rat. Type of data set: ADME, organism-based. The note with it: in vivo. A digest of the protocol: as §1
A short description of data set [3]: Half life in rat. Type of data set: ADME, organism-based. To be noted: in vivo. A digest of the protocol:
as §1

Data set [4] can be described thus: Volume of distribution in rat. Type of data set: ADME, organism-based. The note with it: in vivo, read-out: Vdss. The method in brief:
as §1

Data set [5] can be described thus: Bioavailability in rat. Type of data set: ADME, organism-based. The note with it: in vivo. A digest of the protocol: as §1
A further data set concerns the target Integrin alpha-V/beta-6 (Homo sapiens, UniProt P06756+P18564). Put plainly: Inhibition of Integrin alphaV Beta6 receptor in HT29 cells by solid-phase receptor binding assay. Format: cell-based, HT-29.
The test system of data set [6] is Rattus norvegicus. The data set can be described thus: AUC/dose(mg/kg) in iv dosed rat. Format: ADME, organism-based, Plasma. The note with it: in vivo. A digest of the protocol:
as §1

A short description of data set [7]: Clearance in rat. Type of data set: ADME, organism-based. The note with it: in vivo. A digest of the protocol:
as §1

In data set [8] the target is Integrin alpha-IIb/beta-3 (Homo sapiens, UniProt P05106+P08514). Put plainly: Inhibition of Integrin alphaIIb Beta3 receptor by solid-phase receptor binding assay. Type of data set: protein-complex assay.
Chain of Integrin alpha-IIb/beta-3 (P05106 27-788 limits assumed): as the sequence (P05106 27-788 limits assumed) above
Chain of Integrin alpha-IIb/beta-3 (P08514 32-887 limits assumed): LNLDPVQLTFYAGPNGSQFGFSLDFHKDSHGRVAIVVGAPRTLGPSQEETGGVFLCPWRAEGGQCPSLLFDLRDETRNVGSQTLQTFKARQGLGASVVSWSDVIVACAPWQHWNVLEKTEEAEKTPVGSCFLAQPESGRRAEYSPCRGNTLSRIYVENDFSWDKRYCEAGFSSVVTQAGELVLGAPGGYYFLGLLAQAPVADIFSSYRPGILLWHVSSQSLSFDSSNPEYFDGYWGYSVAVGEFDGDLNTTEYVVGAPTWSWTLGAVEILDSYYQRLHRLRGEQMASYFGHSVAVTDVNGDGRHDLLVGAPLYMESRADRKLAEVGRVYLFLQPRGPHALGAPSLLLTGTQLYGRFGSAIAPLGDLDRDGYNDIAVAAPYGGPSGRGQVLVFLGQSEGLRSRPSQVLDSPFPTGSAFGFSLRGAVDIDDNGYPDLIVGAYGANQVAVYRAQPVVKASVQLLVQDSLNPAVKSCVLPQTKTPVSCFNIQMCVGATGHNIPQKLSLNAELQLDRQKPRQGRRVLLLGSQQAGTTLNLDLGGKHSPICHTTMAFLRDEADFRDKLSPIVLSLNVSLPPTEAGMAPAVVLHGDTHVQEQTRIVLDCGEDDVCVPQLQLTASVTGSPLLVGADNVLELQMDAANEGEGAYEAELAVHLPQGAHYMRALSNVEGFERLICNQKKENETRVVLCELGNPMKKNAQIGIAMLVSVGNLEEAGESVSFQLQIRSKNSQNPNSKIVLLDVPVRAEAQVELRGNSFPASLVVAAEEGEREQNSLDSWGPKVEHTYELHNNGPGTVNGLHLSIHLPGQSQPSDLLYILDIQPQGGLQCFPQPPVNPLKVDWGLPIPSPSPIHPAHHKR
Chain of Integrin alpha-IIb/beta-3 (P08514 891-1039 limits assumed): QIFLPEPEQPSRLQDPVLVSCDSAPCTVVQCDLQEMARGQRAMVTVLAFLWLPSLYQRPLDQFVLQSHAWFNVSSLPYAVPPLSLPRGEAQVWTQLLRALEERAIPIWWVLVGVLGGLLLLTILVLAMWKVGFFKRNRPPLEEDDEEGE
The nature of data set [9]: Bioavailability in dog. Format: ADME, organism-based, Canis lupus familiaris. To be noted: in vivo.
The nature of data set [10]: Half life in cynomonkey. The note with it: cynomolgus monkey, in vivo. Type of data set: ADME, organism-based, Macaca fascicularis.
Data set [11] can be described thus: Half life in dog. Type of data set: ADME, organism-based, Canis lupus familiaris. The note with it: in vivo.
Data set [12] is described as follows: Bioavailability in cynomonkey. Type of data set: ADME, organism-based, Macaca fascicularis. To be noted: cynomolgus monkey, in vivo.

Chain of Integrin alpha-V/beta-6 (P06756 31-889 limits assumed): as the sequence (P06756 31-889 limits assumed) above
Chain of Integrin alpha-V/beta-6 (P06756 891-1048 limits assumed): as the sequence (P06756 891-1048 limits assumed) above
Chain of Integrin alpha-V/beta-6 (P18564 22-788 limits assumed): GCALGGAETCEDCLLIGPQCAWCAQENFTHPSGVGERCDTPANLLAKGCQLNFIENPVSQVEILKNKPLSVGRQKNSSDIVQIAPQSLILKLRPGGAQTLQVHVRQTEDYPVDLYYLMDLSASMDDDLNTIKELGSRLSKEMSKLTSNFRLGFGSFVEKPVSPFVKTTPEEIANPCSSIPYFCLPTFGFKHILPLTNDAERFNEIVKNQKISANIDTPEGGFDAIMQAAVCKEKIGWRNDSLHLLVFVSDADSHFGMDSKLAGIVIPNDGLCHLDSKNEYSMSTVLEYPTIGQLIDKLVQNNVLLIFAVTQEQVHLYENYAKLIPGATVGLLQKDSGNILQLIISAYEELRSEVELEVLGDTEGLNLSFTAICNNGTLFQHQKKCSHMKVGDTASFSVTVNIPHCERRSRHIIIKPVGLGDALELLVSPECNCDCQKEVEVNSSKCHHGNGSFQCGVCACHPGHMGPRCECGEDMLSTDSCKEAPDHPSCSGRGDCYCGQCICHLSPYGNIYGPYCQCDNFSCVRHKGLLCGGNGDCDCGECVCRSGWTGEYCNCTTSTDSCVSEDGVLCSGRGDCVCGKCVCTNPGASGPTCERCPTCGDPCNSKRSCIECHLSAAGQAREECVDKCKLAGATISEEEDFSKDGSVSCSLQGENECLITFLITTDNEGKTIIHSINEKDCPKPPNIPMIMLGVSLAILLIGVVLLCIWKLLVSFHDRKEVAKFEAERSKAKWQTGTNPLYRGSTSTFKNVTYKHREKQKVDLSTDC

Turning to `COc1ccc(C(CC(=O)O)Cc2csc(CCCCNc3cc(N4CCSCC4)ccn3)n2)cn1` (configuration not stated), the 50% inhibitory concentration (IC50) at Integrin alpha-V/beta-3 turned out to be 3.73 nM.

Turning to `COc1ccc(C(CC(=O)O)Cc2csc(CCCCNc3cc(N4CCCC4)ccn3)n2)cn1` (configuration not stated), the half-inhibitory concentration (IC50) on Integrin alpha-V/beta-3 came out at 3 nM.

Regarding `COc1ccc(C(CC(=O)O)Cc2csc(CCCc3ccc4c(n3)NCCC4)n2)cc1F` (configuration not stated), the values for the AUC/dose with Rattus norvegicus [1] and with Rattus norvegicus [6] were 1.8 µg·h/mL and 1.9 µg·h/mL, respectively. In addition, the highest level in data set [2] (Cmax) was 9100 ng/mL. Further, the half-life in [3] was 4.3 h. Also, the Vd in data set [4] was found to be 1.29 L/kg. Besides, the IC50 at Integrin alpha-V/beta-3 is 2.17 nM; at Integrin alpha-V/beta-6 it was 3260 nM; in data set [8] it was 405 nM. The compound also yielded a bioavailability in data set [5] of 95%. Besides, the clearance in data set [7] turned out to be 9 mL/min/kg.

Take `O=C(O)C[C@H](Cc1csc(CCCCNc2cc(N3CCCC3)ccn2)n1)c1ccc2c(c1)OCO2`: the IC50 on Integrin alpha-V/beta-3 amounted to 1.26 nM.

In turn, `O=C(O)C[C@H](Cc1csc(CCCCNc2cc(N3CCSCC3)ccn2)n1)c1ccc2c(c1)OCO2` yielded a half-inhibitory concentration (IC50) at Integrin alpha-V/beta-3 of 1.7 nM.

As for `COc1cc(OC)cc(C(CC(=O)O)Cc2csc(CCCc3ccc4c(n3)NCCC4)n2)c1` (configuration not stated), the AUC/dose in the data set on Rattus norvegicus [1] and in the data set with Rattus norvegicus [6] was 2.2 µg·h/mL throughout. The compound further had a Cmax in data set [2] of 6100 ng/mL. This compound also gave a half-life in data set [3] of 6.1 h. Further, the Vd in data set [4] worked out at 2.04 L/kg. For the same compound, the values for the IC50 (at Integrin alpha-V/beta-3; on Integrin alpha-V/beta-6; in data set [8]) were 1.54 nM, 1740 nM and 350 nM, respectively. Moreover, in [5], the bioavailability amounted to 98%. In data set [7], the clearance came to 7.3 mL/min/kg.

For `COc1ccc(C(CC(=O)O)Cc2csc(CCCc3ccc4c(n3)NCCC4)n2)cn1` (configuration not stated), the AUC/dose in the data set on Rattus norvegicus [1] was 1.6 µg·h/mL; in the data set on Rattus norvegicus [6] it was 1.4 µg·h/mL. In [2], this compound registered a Cmax of 6600 ng/mL. The same compound had a half-life in data set [3] of 6.3 h. The Vd in data set [4] came out at 2.95 L/kg. The IC50 was determined as 1.23 nM at Integrin alpha-V/beta-3 and 1320 nM at Integrin alpha-V/beta-6. The compound further had a bioavailability in data set [5] of over 100%. Also, the clearance in data set [7] came out at 12.3 mL/min/kg.

Regarding `CN1CCNc2nc(CCCc3nc(CC(CC(=O)O)c4ccc5c(c4)OCO5)cs3)ccc21` (configuration not stated), on Integrin alpha-V/beta-3, the IC50 stood at 0.61 nM.

For the compound `COCc1ncc(C(CC(=O)O)Cc2csc(CCCc3ccc4c(n3)NCCC4)n2)s1` (configuration not stated), the AUC/dose in the data set with Rattus norvegicus [1] stood at 1.7 µg·h/mL; in the data set on Rattus norvegicus [6] it was 1.9 µg·h/mL. Besides, the Cmax in data set [2] was 3000 ng/mL. Also, the half-life in [3] was 7.1 h. The Vd in [4] was 2.68 L/kg. Besides, the figures for the IC50 on Integrin alpha-V/beta-3 and on Integrin alpha-V/beta-6 were 1.2 nM and 841 nM, respectively. The bioavailability in data set [5] stood at 90%. This compound showed a clearance in data set [7] of 8.7 mL/min/kg.

For `Cc1ccc(C(CC(=O)O)Cc2csc(CCCc3ccc4c(n3)NCCC4)n2)cc1` (configuration not stated), the IC50 on Integrin alpha-V/beta-3 was found to be 11.1 nM; at Integrin alpha-V/beta-6, 5060 nM; in data set [8], 2000 nM.

For `O=C(O)CC(Cc1csc(CCCc2ccc3c(n2)NCCC3)n1)c1cccc(F)c1` (configuration not stated), the IC50 on Integrin alpha-V/beta-3 came to 2.8 nM; on Integrin alpha-V/beta-6, 1310 nM; in [8], 559 nM.

For `Cc1nc2cc(C(CC(=O)O)Cc3csc(CCCc4ccc5c(n4)NCCC5)n3)ccc2s1` (configuration not stated), the IC50 is 2.82 nM at Integrin alpha-V/beta-3, over 10000 nM on Integrin alpha-V/beta-6 and 95.1 nM in data set [8].

As to `O=C(O)C[C@H](Cc1csc(CCCc2ccc3c(n2)NCCC3)n1)c1ccc2c(c1)OCO2`, the bioavailability in data set [9] is 60%; in data set [12], 64%. Moreover, the half-life in data set [10] is 11.2 h; in [11], 13 h.

On to `COc1ccc(C(CC(=O)O)Cc2csc(CCCc3ccc4c(n3)NCCN4C)n2)cn1` (configuration not stated), for which, at Integrin alpha-V/beta-3, the IC50 turned out to be 1.24 nM.

With `O=C(O)CC(Cc1csc(CCCc2ccc3c(n2)NCCC3)n1)c1ccc2c(c1)OCO2` (configuration not stated), the AUC/dose came to 6.8 µg·h/mL in the data set on Rattus norvegicus [1] and 5.2 µg·h/mL in the data set on Rattus norvegicus [6]. The Cmax in data set [2] was determined as 19600 ng/mL. In data set [3], this compound had a half-life of 7 h. Moreover, in [4], the Vd was determined as 0.897 L/kg. Further, the IC50 was 1.18 nM on Integrin alpha-V/beta-3, 2390 nM on Integrin alpha-V/beta-6 and 263 nM in [8]. Moreover, in data set [5], the bioavailability was over 100%. Besides, in [7], the clearance amounted to 3.3 mL/min/kg.

Consider `COc1ccc(C(CC(=O)O)Cc2csc(CCCCNc3cc(N4CCOCC4)ccn3)n2)cn1` (configuration not stated), for which the IC50 at Integrin alpha-V/beta-3 worked out at 3.54 nM.

As for `O=C(O)CC(Cc1csc(CCCc2ccc3c(n2)NCCC3)n1)c1cnc(C2CC2)s1` (configuration not stated), the figures for the AUC/dose with Rattus norvegicus [1] and in the data set on Rattus norvegicus [6] were 2.5 µg·h/mL and 2.4 µg·h/mL, respectively. Also, in [2], the Cmax was determined as 22000 ng/mL. This compound showed a half-life in [3] of 3.4 h. The Vd in data set [4] was found to be 1.02 L/kg. In addition, the 50% inhibitory concentration (IC50) at Integrin alpha-V/beta-3 turned out to be 1.22 nM; on Integrin alpha-V/beta-6, 313 nM. The compound further displayed a bioavailability in data set [5] of over 100%. The compound further came in with a clearance in data set [7] of 6.8 mL/min/kg.

Consider `O=C(O)CC(Cc1csc(CCCc2ccc3c(n2)NCCC3)n1)c1ccc(Cl)cc1` (configuration not stated), for which the IC50 on Integrin alpha-V/beta-3 amounted to 3.81 nM; on Integrin alpha-V/beta-6, 2440 nM; in [8] it was 636 nM.

For the compound `O=C(O)CC(Cc1csc(CCCc2ccc3c(n2)NCCC3)n1)c1cnc(-c2ccccc2)s1` (configuration not stated), the results for the IC50 (at Integrin alpha-V/beta-3; on Integrin alpha-V/beta-6; in [8]) were 1.77 nM, 2670 nM and 252 nM, respectively.

For the compound `O=C(O)CC(Cc1csc(CCCc2ccc3c(n2)NCCC3)n1)c1cnc(-c2ccc(Cl)cc2)s1` (configuration not stated), the IC50 on Integrin alpha-V/beta-3 was determined as 2.09 nM; at Integrin alpha-V/beta-6, 4300 nM; in data set [8] it was 559 nM.

Turning to `O=C(O)C[C@H](Cc1csc(CCCCNc2cc(N3CCOCC3)ccn2)n1)c1ccc2c(c1)OCO2`, at Integrin alpha-V/beta-3, the IC50 is 1.56 nM.

With `O=C(O)CC(Cc1csc(CCCc2ccc3c(n2)NCCC3)n1)c1ccc(F)c(F)c1` (configuration not stated), the IC50 came out at 3.49 nM on Integrin alpha-V/beta-3, 2120 nM at Integrin alpha-V/beta-6 and 484 nM in [8].

As for `O=C(O)CC(Cc1nc(CCCc2ccc3c(n2)NCCC3)no1)c1ccc2c(c1)OCO2` (racemic), the AUC/dose in the data set on Rattus norvegicus [1] is 1.5 µg·h/mL; in the data set on Rattus norvegicus [6], 1.6 µg·h/mL. The Cmax in [2] was found to be 12000 ng/mL. Besides, the half-life in [3] is 1.4 h. The Vd in [4] came to 0.733 L/kg. Moreover, the bioavailability in [5] was found to be 95%. The compound further came in with a clearance in data set [7] of 10.9 mL/min/kg.

A word on the IC50: it is the concentration that inhibits the measured activity by half. A word on the Cmax: it is the highest concentration seen after dosing. Usually half-life stands for the time in which the quantity being followed falls by half. A word on the bioavailability: it is dose-corrected exposure relative to a reference, in per cent. Broadly, the clearance is the volume of plasma or blood freed of the substance per unit of time.
